Results gathered from unrelated publications.
Protocols differ between the studies behind these lines.
CYP2C9: Cytochrome P450 2C9 (CYP2C9, Homo sapiens, UniProt P11712)

target or system | assay | system | conditions | endpoint | result | Compound
 | metabolic stability | rat, liver microsomes | 1 µM, pH 7.4 | half-life | 7 min | COc1cc(Cn2nc(-c3ccc(CO)o3)c3ccccc32)ccn1
CYP2C9 | enzyme activity, inhibitor | human, liver microsomes |  | IC50 | 116 µM | CC(=O)O[C@H]1[C@H](O[C@H]2CC[C@]34C[C@]35CC[C@]3(C)[C@@H]([C@@]6(C)CC[C@@H](C(C)(C)O)O6)[C@@H](O)C[C@@]3(C)[C@@H]5C[C@H](O[C@@H]3O[C@H](CO)[C@@H](O)[C@H](O)[C@H]3O)[C@H]4C2(C)C)OC[C@@H](OC(C)=O)[C@@H]1O
CYP2C9 | enzyme activity, inhibitor | human, liver microsomes | 20 min, without NADPH, with preincubation | IC50 | > 100 µM | CSc1ccccc1C(=O)NCCn1cc(C(=O)NCc2cccc(C)n2)c(=O)c2cc3c(cc21)OCO3
CYP2C9 | enzyme activity, inhibitor | human, liver microsomes |  | IC50 | > 200 µM | CC(C)(O)[C@@H]1CC[C@](C)([C@H]2[C@@H](O)C[C@@]3(C)[C@@H]4C[C@H](O[C@@H]5O[C@H](CO)[C@@H](O)[C@H](O)[C@H]5O)[C@H]5C(C)(C)[C@@H](O[C@@H]6OC[C@@H](O)[C@H](O)[C@H]6O)CC[C@@]56C[C@@]46CC[C@]23C)O1
 | metabolic stability | rat, liver microsomes | 10 µM, pH 7.4 | half-life | 76 min | N#Cc1ccc(C[C@H](NC(=O)c2cc3cc(F)ccc3[nH]2)C(=O)N2CCc3ccccc32)cc1
 |  | male CD-1 mouse, plasma | oral, 10 mg/kg | bioavailability | 15% | NCc1ccc(-c2nn(Cc3ccncc3)c3ccccc23)o1
CYP2C9 | enzyme activity, inhibitor | human, liver microsomes | 20 min, without NADPH, with preincubation | IC50 | > 100 µM | CSc1ccccc1C(=O)NCCn1cc(C(=O)NCc2cccc(C)n2)c(=O)c2cc3c(cc21)OC(F)(F)O3
 | chemical stability, HPLC | glutathione solution | 5 µM, pH 7.4 | half-life | 520 min | C=C(F)C(=O)N1CCN(c2nc(OC[C@@H]3CCCN3C)nc3c2CCN(c2cccc4cccc(Cl)c24)C3)C[C@@H]1CC#N
 |  | BALB/c mouse, plasma | oral, 20 mg/kg | AUC | 7810 ng·h/mL | CN(C)C(=O)c1cc2cnc(Nc3ccc(-c4ccc5c(=O)cc(N6CCOCC6)oc5c4)cc3)nc2n1C1CCCC1.Cl
 | metabolic stability | rat, liver microsomes | 10 µM, pH 7.4 | half-life | 15 min | N#Cc1ccc(C[C@@H](Nc2c(Nc3ccc(F)cc3)c(=O)c2=O)C(=O)N2CCc3ccccc32)cc1
 | metabolic stability | rat, liver microsomes |  | half-life | 5 min | OCc1ccc(-c2nn(Cc3ccccc3)c3ccccc23)o1
